Laboratory results taken from ChEMBL document CHEMBL1255376, “Comparative surveillance study of telavancin activity against recently collected gram-positive clinical isolates from across the United States” (2008).

Experiments:
Assay type in all cases: functional
[1] = tested on: Staphylococcus aureus; experiment: Antibacterial activity against methicillin-resistant Staphylococcus aureus
[2] = tested on: Staphylococcus aureus; experiment: Antibacterial activity against methicillin-susceptible Staphylococcus aureus clinical isolate by broth microdilution method
How it was run: (§1)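 MICs by CLSI broth microdilution in frozen trays pre-loaded with serial dilutions of each agent. Quality-control strains run in parallel: E. faecalis ATCC 29212 and ATCC 51299, S. aureus ATCC 29213, S. pneumoniae ATCC 49619. Comparator susceptibility categories follow CLSI breakpoints. Methicillin resistance in staphylococci assigned from the oxacillin MIC.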

[3] = tested on: Staphylococcus aureus; experiment: Antibacterial activity against methicillin-resistant Staphylococcus aureus clinical isolate by broth microdilution method; how it was run: as §1
[4] = tested on: Staphylococcus cohnii; experiment: Antibacterial activity against methicillin-susceptible coagulase-negative Staphylococcus cohnii clinical isolate by broth microdilution method; how it was run: as §1
[5] = tested on: Staphylococcus epidermidis; experiment: Antibacterial activity against methicillin-susceptible coagulase-negative Staphylococcus epidermidis clinical isolate by broth microdilution method; how it was run: as §1
[6] = tested on: Staphylococcus hominis; experiment: Antibacterial activity against methicillin-susceptible coagulase-negative Staphylococcus hominis clinical isolate by broth microdilution method; how it was run: as §1
[7] = tested on: Mammaliicoccus sciuri; experiment: Antibacterial activity against methicillin-susceptible coagulase-negative Staphylococcus sciuri clinical isolate by broth microdilution method; how it was run: as §1
[8] = tested on: Staphylococcus xylosus; experiment: Antibacterial activity against methicillin-susceptible coagulase-negative Staphylococcus xylosus clinical isolate by broth microdilution method; how it was run: as §1
[9] = tested on: Staphylococcus capitis; experiment: Antibacterial activity against methicillin-resistant coagulase-negative Staphylococcus capitis clinical isolate by broth microdilution method; how it was run: as §1
[10] = tested on: Staphylococcus cohnii; experiment: Antibacterial activity against methicillin-resistant coagulase-negative Staphylococcus cohnii clinical isolate by broth microdilution method; how it was run: as §1
[11] = tested on: Staphylococcus epidermidis; experiment: Antibacterial activity against methicillin-resistant coagulase-negative Staphylococcus epidermidis clinical isolate by broth microdilution method; how it was run: as §1
[12] = tested on: Staphylococcus haemolyticus; experiment: Antibacterial activity against methicillin-resistant coagulase-negative Staphylococcus haemolyticus clinical isolate by broth microdilution method; how it was run: as §1
[13] = tested on: Staphylococcus hominis; experiment: Antibacterial activity against methicillin-resistant coagulase-negative Staphylococcus hominis clinical isolate by broth microdilution method; how it was run: as §1
[14] = tested on: Staphylococcus saprophyticus; experiment: Antibacterial activity against methicillin-resistant coagulase-negative Staphylococcus saprophyticus clinical isolate by broth microdilution method; how it was run: as §1
[15] = tested on: Mammaliicoccus sciuri; experiment: Antibacterial activity against methicillin-resistant coagulase-negative Staphylococcus sciuri clinical isolate by broth microdilution method; how it was run: as §1
[16] = tested on: Staphylococcus simulans; experiment: Antibacterial activity against methicillin-resistant coagulase-negative Staphylococcus simulans clinical isolate by broth microdilution method; how it was run: as §1
[17] = tested on: Staphylococcus xylosus; experiment: Antibacterial activity against methicillin-resistant coagulase-negative Staphylococcus xylosus clinical isolate by broth microdilution method; how it was run: as §1
[18] = tested on: Staphylococcus; experiment: Antibacterial activity against methicillin-resistant coagulase-negative unspeciated Staphylococcus clinical isolate by broth microdilution method; how it was run: as §1
[19] = tested on: Enterococcus faecalis; experiment: Antibacterial activity against vancomycin-susceptible Enterococcus faecalis clinical isolate by broth microdilution method; how it was run: as §1
[20] = tested on: Enterococcus faecalis; experiment: Antibacterial activity against vancomycin- and teichoplanin-nonsusceptible Enterococcus faecalis clinical isolate by broth microdilution method; how it was run: as §1
[21] = tested on: Enterococcus faecium; experiment: Antibacterial activity against vancomycin- and teichoplanin-nonsusceptible Enterococcus faecium clinical isolate by broth microdilution method; how it was run: as §1
[22] = tested on: Enterococcus faecium; experiment: Antibacterial activity against vancomycin-resistant and teichoplanin-susceptible Enterococcus faecium clinical isolate by broth microdilution method; how it was run: as §1
[23] = tested on: Streptococcus pyogenes; experiment: Antibacterial activity against Streptococcus pyogenes clinical isolate by broth microdilution method
How it was run: (§2)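 MIC by CLSI broth microdilution in frozen microtiter trays holding serial dilutions of each agent, prepared from standard laboratory powders. E. faecalis ATCC 29212 and ATCC 51299, S. aureus ATCC 29213 and S. pneumoniae ATCC 49619 run in parallel as quality-control strains. Comparator susceptibility interpreted with CLSI breakpoints.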

[24] = tested on: Streptococcus agalactiae; experiment: Antibacterial activity against Streptococcus agalactiae clinical isolate by broth microdilution method; how it was run: as §2
[25] = Antibacterial activity against Streptococcus sp. Group C clinical isolate by broth microdilution method; how it was run: as §2
[26] = tested on: Streptococcus sp.; experiment: Antibacterial activity against Streptococcus sp. Group F clinical isolate by broth microdilution method
How it was run: (§3)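 MIC by CLSI broth microdilution in frozen microtiter trays holding serial dilutions of each agent, prepared from standard laboratory powders. Comparator susceptibility interpreted with CLSI breakpoints.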

[27] = Antibacterial activity against Streptococcus sp. Group G clinical isolate by broth microdilution method; how it was run: as §2
[28] = tested on: Streptococcus equinus; experiment: Antibacterial activity against Streptococcus bovis clinical isolate by broth microdilution method; how it was run: as §2
[29] = tested on: Streptococcus constellatus; experiment: Antibacterial activity against Streptococcus constellatus clinical isolate by broth microdilution method; how it was run: as §2
[30] = tested on: Streptococcus intermedius; experiment: Antibacterial activity against Streptococcus intermedius clinical isolate by broth microdilution method; how it was run: as §2
[31] = tested on: Streptococcus mitis; experiment: Antibacterial activity against Streptococcus mitis clinical isolate by broth microdilution method; how it was run: as §2
[32] = tested on: Streptococcus oralis; experiment: Antibacterial activity against Streptococcus oralis clinical isolate by broth microdilution method; how it was run: as §2
[33] = tested on: Streptococcus sp.; experiment: Antibacterial activity against Streptococcus sp. clinical isolate by broth microdilution method; how it was run: as §3
[34] = tested on: Streptococcus pneumoniae; experiment: Antibacterial activity against penicillin susceptible Streptococcus pneumoniae clinical isolate by broth microdilution method; how it was run: as §1
[35] = tested on: Streptococcus pneumoniae; experiment: Antibacterial activity against penicillin intermediate Streptococcus pneumoniae clinical isolate by broth microdilution method; how it was run: as §1
[36] = tested on: Staphylococcus capitis; experiment: Antibacterial activity against daptomycin-nonsusceptible Staphylococcus capitis isolate 1285355 by broth microdilution method; how it was run: as §2
[37] = tested on: Staphylococcus aureus; experiment: Antibacterial activity against vancomycin-, methicillin-resistant Staphylococcus aureus VRS1 by broth microdilution method
How it was run: (§4)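 VISA and VRSA strains from the NARSA repository were tested separately from the surveillance isolates. MICs by CLSI broth microdilution in frozen trays with serial dilutions. Quality-control strains run in parallel. Susceptibility categories follow CLSI breakpoints, and methicillin resistance was assigned from the oxacillin MIC.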

[38] = tested on: Staphylococcus aureus; experiment: Antibacterial activity against vancomycin-, methicillin-resistant Staphylococcus aureus VRS2 by broth microdilution method; how it was run: as §4

CN[C@H](CC(C)C)C(=O)N[C@H]1C(=O)N[C@@H](CC(N)=O)C(=O)N[C@H]2C(=O)N[C@H]3C(=O)N[C@H](C(=O)N[C@H](C(=O)O)c4cc(O)cc(O)c4-c4cc3ccc4O)[C@H](O)c3ccc(c(Cl)c3)Oc3cc2cc(c3O[C@@H]2O[C@H](CO)[C@@H](O)[C@H](O)[C@H]2O[C@H]2C[C@](C)(N)[C@H](O)[C@H](C)O2)Oc2ccc(cc2Cl)[C@H]1O [VANCOMYCIN]
128 µg/mL: MIC50 [22]
32 µg/mL: MIC [38]
0.69 µM: MIC50 [1]
0.25 µg/mL: MIC [23] | MIC50 [23] | MIC [25] | MIC50 [25] | MIC [26] | MIC50 [26] | MIC [27] | MIC50 [27] | MIC50 [34] | MIC [35] | MIC50 [35]
1 µg/mL: MIC50 [2] | MIC90 [2] | MIC50 [3] | MIC90 [3] | MIC50 [4] | MIC50 [5] | MIC50 [6] | MIC50 [7] | MIC50 [8] | MIC50 [19]
0.5 µg/mL: MIC90 [23] | MIC50 [24] | MIC90 [24] | MIC90 [25] | MIC90 [26] | MIC90 [27] | MIC50 [28] | MIC90 [28] | MIC50 [29] | MIC90 [29] | MIC50 [30] | MIC90 [30] | MIC50 [31] | MIC90 [31] | MIC50 [32] | MIC90 [32] | MIC50 [33] | MIC90 [33] | MIC90 [34] | MIC90 [35]
2 µg/mL: MIC90 [4] | MIC90 [5] | MIC90 [6] | MIC90 [7] | MIC90 [8] | MIC50 [9] | MIC90 [9] | MIC50 [10] | MIC90 [10] | MIC50 [11] | MIC90 [11] | MIC50 [12] | MIC90 [12] | MIC50 [13] | MIC90 [13] | MIC50 [14] | MIC90 [14] | MIC50 [15] | MIC90 [15] | MIC50 [16] | MIC90 [16] | MIC50 [17] | MIC90 [17] | MIC50 [18] | MIC90 [18] | MIC90 [19] | MIC [36]
> 32 µg/mL: MIC [37]
512 µg/mL: MIC50 [20] | MIC50 [21] | MIC90 [21] | MIC90 [22]
> 512 µg/mL: MIC90 [20]
